# This is one part of a sample in which hits are shown more often than they occur.
# IDH1 R132H inh: blocks human IDH1 R132H reductase activity; O75874; diaphorase/resazurin fluorescence, 60 min; inhibition, % at 10 µM; hit rate 0.18% among 70,000; AID 624101; in the data active means inhibition above about 34%; inconclusive means no clear call, values can overlap the other calls; inactive means below about 11%;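 further: 0% = DMSO and 100% = no enzyme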
# Target sequence (O75874 whole entry R132H): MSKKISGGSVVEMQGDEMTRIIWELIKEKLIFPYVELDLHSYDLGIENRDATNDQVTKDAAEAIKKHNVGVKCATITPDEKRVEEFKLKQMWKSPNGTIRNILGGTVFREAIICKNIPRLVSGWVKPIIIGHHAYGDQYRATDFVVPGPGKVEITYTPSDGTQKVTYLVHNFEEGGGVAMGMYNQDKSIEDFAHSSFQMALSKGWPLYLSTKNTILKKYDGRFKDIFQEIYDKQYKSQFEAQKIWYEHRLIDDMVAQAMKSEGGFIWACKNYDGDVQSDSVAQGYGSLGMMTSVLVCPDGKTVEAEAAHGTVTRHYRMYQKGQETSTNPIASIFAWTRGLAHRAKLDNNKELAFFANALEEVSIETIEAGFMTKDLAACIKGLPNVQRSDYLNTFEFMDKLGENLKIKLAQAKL
# KDM4C inh: KDM4C (human) demethylase inhibition; Q9H3R0; GST-KDM4C 2-372, H3K9me3 peptide, LANCE TR-FRET; hit rate 0.15% among 96,000; inhibition, % at 12.5 µM;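 active means mean replicate inhibition above about 25%, with at least 55% of replicates also reaching it, limit read from the data, passing the limit was not always enough; inconclusive means only one of those two conditions met; inactive means neither condition met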
#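 Material: GST-tagged GASC-1 (JMJD2C) catalytic fragment, aa 2-372. Input: enzyme final amount 10 nM. Medium: HEPES buffer, pH 7.5, plus ascorbate. Reagent: H3K9me3 peptide substrate, Fe(II), 2-oxoglutarate. Doses: single dose. Times: reaction 30 min RT, detection step 1 h RT. Measured by: LANCE TR-FRET. Evaluation: Fall in 671/618 emission ratio as inhibition.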
# T cruzi growth-1: blocks T. cruzi growth in NIH3T3 culture; T. cruzi beta-gal in NIH3T3, GalScreen luminescence, 90 h; inhibition, % at 8.34 µM; hit rate 5.9% among 77,000;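 active means mean inhibition above about 93%, with at least 55% of replicates each passing it, limit read from the data, passing the limit was not always enough; inconclusive means only one of those two conditions holds; inactive means neither condition holds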
# T cruzi growth-2: inhibitors of T. cruzi proliferation. AID 651739. shares compounds with T cruzi growth-1. hit rate 72% among 5,600. inhibition, % at 8.35 µM. T. cruzi beta-gal in NIH3T3, GalScreen luminescence, 90 h;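 active means mean replicate inhibition above about 95% and at least 55% of replicates individually reaching it, limit read from the data; inconclusive means only one of the two criteria is met; inactive means neither criterion is met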
# T cruzi growth-3: Trypanosoma cruzi proliferation inhibition; T. cruzi beta-gal in NIH3T3, GalScreen luminescence, 90 h; inhibition, % at 2.09 µM; hit rate 21% among 5,600; shares compounds with T cruzi growth-1;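 active means mean inhibition above about 95%, with at least 55% of replicates also reaching it, limit read from the data; inconclusive means meets just one of the two conditions; inactive means meets neither condition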;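 further: plate controls were neutral control median for no effect and positive control median for full effect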
# NIH3T3 tox: kills mouse NIH/3T3 fibroblasts | shares compounds with T cruzi growth-1 | NIH/3T3 viability, CellTiter-Glo ATP luminescence, 90 h | cytotoxicity (signal decrease), % at 8.35 µM | hit rate 14% among 5,600 | AID 651742;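 active means mean signal decrease across replicates above about 35% based on untreated-well scatter, with enough replicates individually passing, limit read from the data; inconclusive means no rule stated though some were filed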;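 further: 0% = median of neutral control wells and 100% = median of positive control wells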
# 3T3 cytotox 2: cytotoxicity in mouse NIH/3T3 fibroblasts. inhibition, % at 24.9 µM. hit rate 56% among 5,600. NIH/3T3 viability, CellTiter-Glo ATP luminescence, 90 h. AID 651744. shares compounds with T cruzi growth-1;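 active means mean loss of cell viability signal at or above a set limit, and enough replicates individually reaching it; inconclusive means meets only the mean limit or only the replicate share; inactive means meets neither condition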;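 further: 0% = median of neutral control wells and 100% = median of positive control wells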
# An asterisk follows results filed as active; ? = inconclusive; · = no result given.
SMILES,IDH1 R132H inh,KDM4C inh,T cruzi growth-1,others
CCS(=O)(=O)N1CCCCN2[C@H](CO)[C@H](c3ccc(C#Cc4ccccn4)cc3)[C@@H]2C1,·,-1,64,
CCC(Sc1nnc(-c2ccccc2)n1-c1ccccc1)C(=O)Nc1ccc(Cl)cc1 (centres undefined),0,·,·,
COC(=O)c1ccccc1NC(=O)C1=C(C)NC(=S)NC1c1cc(Cl)cc(OC)c1OC(C)C (centres undefined),0,·,·,
C[C@H](CO)N1C[C@H](C)[C@H](CN(C)S(=O)(=O)c2cccc(F)c2)Oc2cc(Br)ccc2S1(=O)=O,·,0,117*,T cruzi growth-2=106*;T cruzi growth-3=66;NIH3T3 tox=4;3T3 cytotox 2=49*
COc1cccc(-c2ccc3c(c2)[C@H]2[C@H](CCN2C(=O)CC2CC2)[C@H](CO)N3C)c1,·,2,9,
Cn1cnc(S(=O)(=O)N2CC[C@@H]3[C@@H](CO)Nc4ccc(C#Cc5ccccc5F)cc4[C@@H]32)c1,·,-2,·,
O=C(Nc1cccc(F)c1)N1CCCCN2[C@H](CO)[C@H](c3ccc(C#Cc4cccnc4)cc3)[C@H]2C1,·,-1,96*,T cruzi growth-2=108*;T cruzi growth-3=48;NIH3T3 tox=22;3T3 cytotox 2=103*
C[C@]12CCC(=O)C=C1CC[C@@H]1C2[C@@H](O)C[C@@]2(C)C1CC[C@@H]2C(=O)CO (some centres undefined),0,·,·,
C[C@@H]1CN([C@@H](C)CO)S(=O)(=O)c2ccc(C#C[C@@H](C)O)cc2O[C@H]1CN(C)CC1CCCC1,0,0,-16,
O=C(CCCCCCC(=O)Nc1ccccc1O)N/N=C/c1cc(Cl)cc(Cl)c1O,0,·,·,
C[C@H](CO)N1C[C@H](C)[C@H](CN(C)Cc2ccc(C(F)(F)F)cc2)Oc2ccc(NC(=O)CCN3CCOCC3)cc2CC1=O,-1,1,?,T cruzi growth-2=-42;T cruzi growth-3=19;NIH3T3 tox=-5;3T3 cytotox 2=3
CCC(=O)N1CC[C@@H]2[C@H]1c1cc(-c3ccc(F)cc3)ccc1N(C)[C@H]2CO,·,0,106*,T cruzi growth-2=100*;T cruzi growth-3=94;NIH3T3 tox=-25;3T3 cytotox 2=-7
C[C@H](O)C#Cc1ccc2c(c1)O[C@H](CN(C)Cc1ccncc1)[C@@H](C)CN([C@H](C)CO)S2(=O)=O,8,-1,57,
C[C@H]1CN([C@@H](C)CO)S(=O)(=O)c2ccc(C#CCN(C)C)cc2O[C@H]1CN(C)Cc1ccccn1,0,2,92*,T cruzi growth-2=?;T cruzi growth-3=52;NIH3T3 tox=6;3T3 cytotox 2=?
Cc1oc(-c2cc(Cl)cc(Cl)c2)cc1C(=O)NCc1ccco1,0,·,·,
NS(=O)(=O)c1ccc(NC(=S)NCCN2CCOCC2)cc1,1,·,·,
COc1ccccc1CNC(=O)C[C@H]1C[C@H]2c3cc(NC(=O)CC4CC4)ccc3O[C@H]2[C@H](CO)O1,0,0,-16,
COc1ccccc1CN1[C@@H]2c3ccc(C4=CCCC4)c(=O)n3C[C@H]1[C@H](CO)[C@H]2C(=O)N(C)C,·,3,142*,T cruzi growth-2=74;T cruzi growth-3=12;NIH3T3 tox=7;3T3 cytotox 2=38*
C[C@@H]1CN([C@H](C)CO)S(=O)(=O)c2ccc(-c3cccc(C#N)c3)cc2O[C@@H]1CN(C)Cc1cccc(F)c1,·,·,73,
CC(NS(=O)(=O)c1ccc(F)cc1)C(=O)Nc1ccc(Oc2ccccc2)cc1 (centres undefined),0,·,·,
COc1ccc(NC(=O)Nc2ccc3c(c2)C(=O)N([C@@H](C)CO)C[C@H](C)[C@@H](CN(C)CC2CCCCC2)OCCCC[C@H](C)O3)cc1,·,-2,90,
C[C@@H]1CN([C@H](C)CO)S(=O)(=O)c2ccc(C3=CCCC3)cc2O[C@H]1CN(C)Cc1cncnc1,3,0,44,
CCC(=O)NC[C@H]1[C@H](c2ccc(-c3ccccc3)cc2)[C@H](CO)N1C(=O)C1CC1,·,-1,74,
C[C@@H]1CN([C@@H](C)CO)S(=O)(=O)c2ccc(C3=CCCC3)cc2O[C@H]1CN(C)S(=O)(=O)c1ccc(F)cc1,0,-1,116*,T cruzi growth-2=97*;T cruzi growth-3=99*;NIH3T3 tox=27;3T3 cytotox 2=27*
C[C@H]1CN([C@@H](C)CO)C(=O)Cc2cc(NS(=O)(=O)c3ccccc3)ccc2O[C@H]1CN(C)Cc1ccc2c(c1)OCO2,2,1,31,
O=C(CCOc1ccccc1)Nc1nc2c(ccc3ccccc32)s1,-1,·,·,
